In PMC4504105 (Journal of Cancer, 2015):
Each block holds one compound with its values, some of them ahead of it.

Experiments:
[1] = system: ubiquitinated and cell cycle proteins in PC-3M cells; experiment: Western blot analysis, PC-3M cells; assay type: cell-based
Summary of the method: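 PC-3M cells exposed 48 h to a series of test compound concentrations (12.5-100 nM for cell-cycle proteins), then lysed. 10% SDS-PAGE, nitrocellulose, 5% milk block. Primary antibodies (ubiquitin, wee 1, cyclin B1, p27, p21, GAPDH) overnight at 4°C; anti-mouse/anti-rabbit secondaries; ECL detection. Three independent experiments; Student's t-test against control.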

Bcap37 cells = experiment: Cancer cell proliferation; assay type: cell-based; conditions: read-out: IC50, proliferation, 48 h
Summary of the method: (§1)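 PC-3M, […] or Bcap37 cells kept in RPMI 1640 with 10% FBS and 1% penicillin/streptomycin, 37°C, 5% CO2. In 96-well plates, treated 48 h with graded concentrations of test compound or of a reference proteasome inhibitor in parallel. Survival by sulforhodamine B staining. IC50 given as mean ± SD, three independent experiments.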

[2] = target: T1, 26S proteasomes from PC-3M cells, post-glutamyl peptide hydrolase (PGPH) activity (Homo sapiens, UniProt P28072); experiment: 26S proteasome activity assay, PGPH; assay type: biochemical; conditions: 1h
T1 sequence (P28072 35-239): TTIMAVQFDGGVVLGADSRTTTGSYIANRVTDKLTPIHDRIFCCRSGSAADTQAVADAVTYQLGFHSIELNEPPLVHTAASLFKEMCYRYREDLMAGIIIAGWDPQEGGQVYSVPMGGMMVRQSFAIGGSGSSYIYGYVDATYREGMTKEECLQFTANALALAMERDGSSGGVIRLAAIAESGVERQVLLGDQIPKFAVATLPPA

[3] = system: 26S proteasomes from PC-3M cells, trypsin-like (T-L) activity; experiment: 26S proteasome activity assay, T-L; assay type: biochemical; conditions: 1h; for IC50: read-out: IC50 for T-L, 26S proteasomes, 37°C
[4] = system: 26S proteasomes from PC-3M cells, chymotrypsin-like (CT-L) activity; experiment: 26S proteasome activity assay, CT-L; assay type: biochemical; conditions: 1h; for IC50: read-out: IC50 for CT-L, 26S proteasomes, 37°C
HL-60 cells = experiment: Cancer cell proliferation; assay type: cell-based; conditions: read-out: IC50, proliferation, 48 h
Summary of the method: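 HL-60 in RPMI 1640 with 10% FBS and penicillin/streptomycin at 37°C, 5% CO2. Seeded in 96-well format and exposed 48 h to a range of test compound concentrations, with a reference proteasome inhibitor run alongside. Survival by MTT. IC50 reported as mean ± SD over three independent experiments.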

PC-3M cells [5] = experiment: Cancer cell proliferation; assay type: cell-based
Summary of the method: as §1

PC-3M cell xenograft = experiment: PC-3M xenograft tumor model; assay type: in vivo, Balb/c male nude mice; conditions: intraperitoneal, twice weekly, day 37
Summary of the method: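 Male Balb/c nude mice, 4-5 weeks, SPF. 3×10^6 PC-3M cells in PBS injected s.c. into the right flank. At about 0.2 cm3, randomised to 5 groups of 7: saline, reference inhibitor 1.25 mg/kg, test compound 1.25, 2.25 or 3.25 mg/kg. Dosed i.p. twice weekly, 11 times over 36 days. Volume = a×b²/2, measured before each dose; final measurement on day 37.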

Bel-7740 cells = experiment: Cancer cell proliferation; assay type: cell-based; conditions: read-out: IC50, proliferation, 48 h
Summary of the method: as §1

PC-3M cells [6] = experiment: Cell cycle assay; assay type: cell-based; conditions: 48 h
[7] = system: proteasome β catalytic sites in PC-3M cells; experiment: Proteasome activity profiling in intact cells; assay type: cell-based; conditions: 12.5-400 nM, 3 h
Summary of the method: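 PC-3M cells treated 3 h with test compound (12.5-400 nM), washed and harvested; proteasomes extracted as for the activity assay. Lysates labelled with Me4BodipyFL-Ahx3Leu3VS (5 μM) for 1 h at 37°C, boiled in sample buffer. 20 μg protein per lane on 12.5% SDS-PAGE, in-gel fluorescence scan. Band integrated optical density quantified; three independent experiments.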

[8] = system: cell cycle proteins in PC-3M cell xenograft tumors; experiment: Western blot analysis, xenograft tumor tissue; assay type: in vivo, Balb/c male nude mice; conditions: p<0.05
Summary of the method: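 Western blot on PC-3M xenograft tumours from mice dosed i.p. twice weekly. Tissue ground and lysed, whole protein on 10% SDS-PAGE, blotted to nitrocellulose, blocked with 5% milk. Primary antibodies against cyclin B1, p21, p27, wee 1 and others overnight at 4°C, then anti-mouse/anti-rabbit secondaries. ECL imaging; Student's t-test against control.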

Viscera = assay type: in vivo, Balb/c male nude mice; conditions: all three doses (1.25, 2.25, 3.25 mg/kg), P>0.05
Summary of the method: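 Organ index from the PC-3M xenograft mice (male Balb/c nude; saline, reference inhibitor or test compound at 1.25, 2.25, 3.25 mg/kg i.p. twice weekly, 11 doses over 36 days). On day 37, body weight recorded, then mice killed; heart, liver, lung, brain, kidney and spleen excised and weighed. Group means ± SD compared with control by Student's t-test.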

IC50 (Bcap37 cells): 0.879 ± 0.0182 µM
IC50 ([2]; read-out: IC50 for PGPH, 26S proteasomes, 37°C): 0.714 ± 0.044 µM
PGPH activity inhibited ([2]; various YSY01A concentrations): 12-48%
IC50 [3]: 1.24 ± 0.077 µM
IC50 [4]: 0.123 ± 0.018 µM
IC50 (HL-60 cells): 0.17 ± 0.0099 µM
IC50 (PC-3M cells [5]; read-out: IC50, proliferation, 48 h): 0.15 ± 0.009 µM
IC50 (Bel-7740 cells): 0.286 ± 0.0132 µM
Impact on viscera index (body, heart, liver, brain, kidney, spleen and lung) (Viscera): slightly impacted
SMILES: CC(C)C[C@H](NC(=O)[C@H](Cc1ccc2ccccc2c1)NC(=O)[C@H](CC(C)C)NC(=O)c1cnccn1)B(O)O [YSY01A, N-(2-Pyrazinecarbonyl)-L-leucine-L-(2-naphthyl)-alanine-L-leucine boronic acid]
Protein (cyclinB1, p21, p27, P-cdc2 (tyr15), wee 1) expression ([1]; 12.5-100 nM, 48 h, p<0.05 versus control): increased
Concentration causing ubiquitinated protein accumulation ([1]; 48h): 25 nM
T-L activity inhibited ([3]; various YSY01A concentrations): 12-43%
CT-L activity inhibited ([4]; various YSY01A concentrations): 34-86%
Inhibition efficacy relative to PS341 (PC-3M cells [5]; 48h): three times highter
Tumor growth inhibition (final tumor volume) (PC-3M cell xenograft; 1.25 mg/kg): 45.7%
Tumor growth inhibition (final tumor volume) (PC-3M cell xenograft; 2.25 mg/kg): 52.8%
Tumor growth inhibition (final tumor volume) (PC-3M cell xenograft; 3.25 mg/kg): 60.1%
Increase of cells in the G2/M phase (PC-3M cells [6]; 50 nM): 14%
Increase of cells in the G2/M phase (PC-3M cells [6]; 100 nM): 44%
β5i, β2, β2i, β1 and β1i/β5 fluorgenic bands [7]: decreased
Protein (cyclinB1, p21, p27, P-cdc2 (tyr15), wee 1) expression from tumor tissue [8]: enhanced

IC50 [3]: 5.35 ± 0.057 µM
IC50 [4]: 0.071 ± 0.001 µM
SMILES: CC(C)C[C@H](NC(=O)[C@H](Cc1ccccc1)NC(=O)c1cnccn1)B(O)O [PS341, reference compound]
Tumor growth inhibition (final tumor volume) (PC-3M cell xenograft; 1.25 mg/kg): 49.6%
